# In paper PMC11290325 (Chemical Science, 2024):
# Where a SMILES comes first, the peptide text is derived from it.
# Key:
# [1] = target: T1, PTP1B (Homo sapiens, UniProt P18031); experiment: in vitro enzyme inhibition of PTP1B; assay type: biochemical
# T1 sequence (P18031 1-435): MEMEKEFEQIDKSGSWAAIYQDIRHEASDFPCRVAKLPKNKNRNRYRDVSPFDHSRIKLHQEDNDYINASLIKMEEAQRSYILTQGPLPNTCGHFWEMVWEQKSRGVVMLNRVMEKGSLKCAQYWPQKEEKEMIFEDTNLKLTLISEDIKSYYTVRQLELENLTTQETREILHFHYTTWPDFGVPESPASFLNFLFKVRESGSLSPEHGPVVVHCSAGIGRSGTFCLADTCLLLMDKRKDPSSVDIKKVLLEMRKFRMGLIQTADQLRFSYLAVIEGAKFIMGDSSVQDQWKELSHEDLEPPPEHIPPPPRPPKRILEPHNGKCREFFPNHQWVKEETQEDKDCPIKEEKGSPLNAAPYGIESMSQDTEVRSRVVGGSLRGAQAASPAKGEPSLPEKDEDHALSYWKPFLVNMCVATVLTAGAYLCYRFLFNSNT
# [2] = target: T1, PTP1B; experiment: Bio-Layer Interferometry; assay type: binding
# In short: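 Bio-layer interferometry […]. Wavelength shift and kinetic parameters were recorded. Kd was obtained by curve fitting. Cyclic peptides were made by OPA treatment of purified SPPS linear precursors.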
# [3] = test system: M13 phages; experiment: Phage infectivity; parameters: species or system M13 bacteriophage; settings: PBS pH 7.4, 20 min, room temperature
# In short: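 M13 phages displaying an N-terminal KGGSC pIII peptide with a factor Xa site were grown in E. coli TG1 and PEG-purified. They were then TCEP-reduced, factor Xa-digested and blocked with CBT (0.5 mM). After CBT removal and buffer exchange, they were treated with OPA at 100, 300 or 500 µM in PBS pH 7.4 for 20 min at room temperature. Titers (cfu) were measured after each stage by infecting TG1.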
# [4] = target: hKeap1 (Homo sapiens, UniProt Q14145); experiment: BLI binding to hKeap1; settings: Hk2 and Hk3 tested up to 100 μM
# [5] = target: NEK7 (Homo sapiens, UniProt Q8TDX7); experiment: BLI binding to NEK7
# Chain of NEK7 (Q8TDX7 whole entry): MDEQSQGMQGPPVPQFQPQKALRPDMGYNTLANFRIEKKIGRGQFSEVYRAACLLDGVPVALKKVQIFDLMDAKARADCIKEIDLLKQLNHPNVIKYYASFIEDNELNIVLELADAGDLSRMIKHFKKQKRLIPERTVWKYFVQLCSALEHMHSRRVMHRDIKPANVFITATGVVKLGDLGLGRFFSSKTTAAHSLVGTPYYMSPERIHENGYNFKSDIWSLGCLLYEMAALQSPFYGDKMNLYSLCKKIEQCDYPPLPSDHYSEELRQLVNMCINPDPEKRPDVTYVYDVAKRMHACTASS
# Chain of hKeap1 (Q14145 whole entry): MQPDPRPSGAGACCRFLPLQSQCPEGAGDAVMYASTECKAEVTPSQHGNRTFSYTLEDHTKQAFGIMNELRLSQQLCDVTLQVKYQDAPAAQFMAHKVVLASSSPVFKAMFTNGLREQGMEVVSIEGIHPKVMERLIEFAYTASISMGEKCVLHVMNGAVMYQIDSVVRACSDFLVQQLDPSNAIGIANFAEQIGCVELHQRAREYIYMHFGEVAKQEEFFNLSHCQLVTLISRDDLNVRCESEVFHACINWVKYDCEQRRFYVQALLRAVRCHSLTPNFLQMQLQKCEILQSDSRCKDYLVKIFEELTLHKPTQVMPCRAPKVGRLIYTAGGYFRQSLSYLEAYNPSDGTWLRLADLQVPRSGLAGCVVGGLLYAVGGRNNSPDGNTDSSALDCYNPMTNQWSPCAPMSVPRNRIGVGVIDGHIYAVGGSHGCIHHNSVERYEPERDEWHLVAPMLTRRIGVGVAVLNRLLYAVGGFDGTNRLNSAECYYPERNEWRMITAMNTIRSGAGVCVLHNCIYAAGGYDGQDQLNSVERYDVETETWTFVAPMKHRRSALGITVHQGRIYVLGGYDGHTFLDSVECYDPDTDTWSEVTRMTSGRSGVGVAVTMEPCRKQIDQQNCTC
compound,measurement,setting,value
Ac-KTFLHWRYC-NH2 [M1_SS],IC50,[1],54.8 ± 4.21 µM
same,Kd,[2],9.2 ± 0.9 µM
same,reduction in affinity compared to its cyclic counterpart,"[2]; BLI, linear precursor vs cyclic M1_OPA",four-fold
"O=Cc1ccccc1C=O [OPA, ortho-phthalaldehyde]",impact on M13 phages in cfus,[3]; OPA concentration below 300 μM,no significant impact
same,reduction in infectivity compared to untreated phage supernatant,[3]; OPA surpassing the 500 μM threshold,over 20 fold
"CC(=O)N[C@H]1CCCCn2cc3ccccc3c2SC[C@@H](C(N)=O)NC(=O)CNC(=O)[C@H](CCC(=O)O)NC(=O)CNC(=O)[C@H]([C@@H](C)O)NC(=O)[C@H](C)NC(=O)[C@H]([C@@H](C)O)NC(=O)[C@H](CCC(N)=O)NC1=O [Hk3] (HELM PEPTIDE1{[ac].[O=C([C@H](CCCCn1cc2ccccc2c1[*:3])N[*:1])[*:2]].Q.T.A.T.G.E.G.C.[am]}$PEPTIDE1,PEPTIDE1,2:R3-10:R3$$$V2.0)",binding to hKeap1 (in words),[4],did not exhibit significant affinity
Ac-KLFLHWARC-NH2 [M2_SS],binding to PTP1B (in words),[2]; BLI,unable to bind
"CC(=O)N[C@H]1CCCCn2cc3ccccc3c2SC[C@@H](C(N)=O)NC(=O)[C@H](CCC(=O)O)NC(=O)CNC(=O)[C@H]([C@@H](C)O)NC(=O)[C@H](CC(=O)O)NC(=O)[C@@H]2CCCN2C(=O)[C@H](CC(=O)O)NC(=O)[C@H](CC(C)C)NC1=O [Hk2] (HELM PEPTIDE1{[ac].[O=C([C@H](CCCCn1cc2ccccc2c1[*:3])N[*:1])[*:2]].L.D.P.D.T.G.E.C.[am]}$PEPTIDE1,PEPTIDE1,2:R3-10:R3$$$V2.0)",binding to hKeap1 (in words),[4],did not exhibit significant affinity
"CC[C@H](C)[C@@H]1NC(=O)[C@H](CC(C)C)NC(=O)[C@@H]2CCCN2C(=O)[C@H](Cc2ccccc2)NC(=O)[C@H](CC(C)C)NC(=O)[C@H](CC(C)C)NC(=O)[C@@H](NC(C)=O)CCCCn2cc3ccccc3c2SC[C@@H](C(N)=O)NC(=O)[C@H](CC(N)=O)NC1=O [N3] (HELM PEPTIDE1{[ac].[O=C([C@H](CCCCn1cc2ccccc2c1[*:3])N[*:1])[*:2]].L.L.F.P.L.I.N.C.[am]}$PEPTIDE1,PEPTIDE1,2:R3-10:R3$$$V2.0)",binding to NEK7 (in words),[5],low binding capacity
Ac-KQTATGRGC-NH2 [Hk1_SS],binding to hKeap1 (in words),[4],no interaction
